Experimental data gathered from unrelated publications.
Values after ≈ are worked out from the molar mass of the structure shown.

SMILES | tested on | test | test system | conditions | endpoint | value
CCC1(c2ccc(N)cc2)CCC(=O)NC1=O (stereo not shown) | DU-145 | cell growth or viability, CCK-8 | – | 48 h | IC50 | > 50 µM
COCCOCOc1cc(O)c(-c2cc(-c3ccc(C(=O)O)cc3)n(-c3ccccc3)n2)cc1C12CC3CC(CC(C3)C1)C2 | Jurkat | cell growth or viability, ATP luminescence | – | 24 h | IC50 | 2.54 µM
Cn1cnc(Cn2c(=O)[nH]/c(=N\c3cc4cn(C)nc4cc3Cl)n(Cc3cc(F)c(F)cc3F)c2=O)n1 | Alphacoronavirus 1 | viral replication, inhibitor, qPCR | CRFK | – | EC50 | ~50 µM
O=C(O)c1cn(C2CC2)c2cc(N3CCNCC3)c(F)cc2c1=O | Mycolicibacterium vaccae | microbial growth | IMET10670 | 5 µg/mL | inhibition zone | 41 mm
CN(C(=O)/C=C/c1ccoc1)[C@@H]1CC[C@@]2(O)[C@H]3Cc4ccc(O)c5c4[C@@]2(CCN3CC2CC2)[C@H]1O5 | – | thermal pain | mouse | subcutaneous | ED50 | 0.046 mg/kg
COC(=O)c1cc(-c2cccc(NC(=O)Nc3cccc(Cl)c3)c2)on1 | Mycobacteroides abscessus | microbial growth, broth dilution | ATCC19977 | 48 h | MIC | > 64 µg/mL
N.N.[Cl][Pt][Cl] | PLC | cell growth or viability | – | 24 h | IC50 | 63.9 µM
COC(=O)c1cc(-c2cccc(NC(=S)Nc3ccc(C#N)cc3)c2)on1 | Mycobacteroides abscessus | microbial growth, broth dilution | ATCC19977 | 48 h | MIC | > 64 µg/mL
COc1c2c(cc3c1OCO3)[C@]13C=C[C@H](OC)C[C@@H]1[N@](C2)C[C@H]3OC(=O)c1ccc2ccccc2c1 | MOLT-4 | cell growth or viability, WST-1 | – | – | IC50 | > 10 µM
CO[C@H]1/C=C/O[C@@]2(C)Oc3c(C)c(O)c4c(O)c(c(/C=N/N5CCN(C)CC5)c(O)c4c3C2=O)NC(=O)/C(C)=C\C=C\[C@H](C)[C@H](O)[C@@H](C)[C@@H](O)[C@@H](C)[C@H](OC(C)=O)[C@@H]1C | Mycobacteroides abscessus | microbial growth | ATCC19977 | – | MIC | 25 to 100 µg/mL (≈ 30.4 to 122 µM)
COCCOCOc1cc(OCc2cc(F)cc(F)c2)c(C(=O)/C=C/c2ccc(C(=O)O)cc2)cc1C12CC3CC(CC(C3)C1)C2 | Jurkat | cell growth or viability, ATP luminescence | – | 24 h | IC50 | 0.93 µM
[H]/N=C(/N)N[C@H]1[C@H](O)[C@@H](O)[C@H](O[C@@H]2O[C@@H](C)[C@](O)(C=O)[C@H]2O[C@@H]2O[C@@H](CO)[C@H](O)[C@@H](O)[C@@H]2NC)[C@@H](N/C(N)=N\[H])[C@@H]1O | Mycobacteroides abscessus | microbial growth | ATCC19977 | – | MIC | 50 µg/mL (≈ 86 µM)
COC(=O)c1cc(-c2cccc(NC(=O)Nc3ccc(Cl)cc3Cl)c2)on1 | Mycobacteroides abscessus | microbial growth, broth dilution | ATCC19977 | 48 h | MIC | > 64 µg/mL
